CHO-K1 Ca ag: M1 agonist counterscreen hit in parental CHO-K1 cells. Fluo-8 calcium fluorescence; scaled to maximal ATP response, vehicle zero. activation, % at 3 µM. actives 0.48% (n = 360,000). AID 602248; in the data active = activation above about 15%;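 note: untransfected CHO-K1 host cells lacking M1 receptor as counterscreen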
TRPN1 ag: agonists of zebrafish TRPN1 channel; HEK293 zebrafish TRPN1-YFP, Fluo-8 calcium fluorescence; 100% = response to 87 µM carbachol; activation, % at 3 µM; actives 0.18% (n = 220,000);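 active = activation above its plate's cutoff, the mean activation of test wells on that plate plus 3 SD, cut at about 19% in these data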;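 note: 0% = DMSO alone and 100% = 87 µM carbachol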
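Material: zebrafish TRPN1-YFP in HEK293 cells. Doses: one dose of 3 µM, 0.3% DMSO. Incubation: dye 1 h 37 °C plus 30 min RT. Measured by: intracellular calcium fluorescence with Fluo-8.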
CHO-K1 Ca antag: nonselective inhibitor or artifact in parental CHO-K1 cells. ATP-induced calcium, Fluo-8 fluorescence. inhibition, % at 3 µM. actives 0.6% (n = 360,000). AID 602250;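 active = inhibition above a per-plate cutoff, the plate's mean sample inhibition plus 3 SD, cut at about 24% in these data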;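 note: 0% = DMSO plus EC80 ATP and 100% = DMSO alone without ATP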
TRPML3 ag: human mucolipin-3 channel agonism; Q8TDD5; HEK293 TRPML3-YFP, Fluo-8 calcium fluorescence; 100% = the carbachol control signal; activation, % at 3 µM; actives 0.29% (n = 220,000);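 active = activation above its plate's cutoff, the mean activation of the plate's test wells plus 3 SD, cut at about 12% in these data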;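 note: 0% = DMSO only wells and 100% = carbachol wells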
Target sequence (Q8TDD5 whole entry, looked up): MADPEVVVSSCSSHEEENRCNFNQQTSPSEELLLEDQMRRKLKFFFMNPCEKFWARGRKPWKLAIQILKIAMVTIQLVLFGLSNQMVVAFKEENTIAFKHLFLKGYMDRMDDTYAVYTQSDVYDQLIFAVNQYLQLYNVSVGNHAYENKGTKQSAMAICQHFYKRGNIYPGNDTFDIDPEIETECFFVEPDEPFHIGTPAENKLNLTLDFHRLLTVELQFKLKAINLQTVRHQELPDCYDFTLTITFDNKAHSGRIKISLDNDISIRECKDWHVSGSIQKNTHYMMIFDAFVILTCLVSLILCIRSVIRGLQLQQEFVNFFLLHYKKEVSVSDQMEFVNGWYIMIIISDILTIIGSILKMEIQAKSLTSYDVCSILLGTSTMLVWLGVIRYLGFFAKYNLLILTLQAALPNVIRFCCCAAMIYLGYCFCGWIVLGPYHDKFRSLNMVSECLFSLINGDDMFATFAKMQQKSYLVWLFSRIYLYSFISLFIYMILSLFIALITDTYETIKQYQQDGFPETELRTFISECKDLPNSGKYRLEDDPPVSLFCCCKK
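Material: HEK293 cells stably carrying human TRPML3-YFP; compound dosing: single dose, 3 µM final nominal compound, 0.3% DMSO final; incubation: 1-h 37 °C dye load, 5-s basal, 120-s post-compound reads; technique: Fluo-8 intracellular calcium fluorescence, excitation 470-495 nm, emission 515-575 nm; read-out basis: percent activation from peak-to-basal fluorescence ratio, scaled between DMSO and carbachol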
M1 PAM parental: counter-screen for M1 PAMs: effect in parental CHO-K1 cells | ATP EC20, Fluo-8 calcium fluorescence; 0% at ATP EC20, 100% at ATP max | activation, % at 3 µM | actives 0.02% (n = 360,000) | AID 602247;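 active = activation above the run cutoff, the mean activation of all test compounds plus 3 SD, cut at about 40% in these data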;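 note: peak over basal fluorescence ratio in a 140 s read after ATP addition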
* marks the source's active call; other numbers are inactive results; . = not tested or not shown. A selection: hits, their analogues and other compounds. The true share with any hit is near 1.2%.

SMILES | CHO-K1 Ca ag | TRPN1 ag | CHO-K1 Ca antag | TRPML3 ag | M1 PAM parental
O=C1NC[C@H](CCCCN2C[C@H](Cc3ccccc3)N(CCc3ccc(O)cc3)C(=O)C2=O)N(CCC2CCCCC2)C1=O | 0 | . | -11 | . | 9
CN(C)c1ccc(CNC(=O)/C=C/[C@H]2O[C@@H](n3ccc(=O)[nH]c3=O)[C@H](O)[C@@H]2O)cc1 | 1 | . | -18 | . | 15
COc1cc(Nc2c3c(nc4ccccc24)CCCC3)cc(OC)c1OC | 17* | -3 | 4 | 1 | 7
COc1ccc(OCc2n(CC(=O)OC3CC(C)CCC3C(C)C)c3ccccc3[n+]2C)cc1 (centres undefined) | 2 | -2 | 8 | 0 | 7
CCOc1cc(CNCc2ccccc2)ccc1OCc1ccc(Cl)cc1 | 20* | . | 29* | . | -12
CCN1/C(=C2\C(=O)N(c3ccccc3)N=C2C)C=Cc2cc(C)ccc21 | 24* | 1 | 15 | 0 | -11
O=C(O)c1cccc([N+](=O)[O-])c1C(=O)Nc1cccc2ccccc12 | -1 | . | 24* | . | -23
OC[C@@H]1CN(Cc2ccc(F)cc2)C[C@H](n2cnc3c(N4CCN(c5ccccc5)CC4)ncnc32)O1 | 7 | . | -10 | . | 15
OC(c1ccccc1)(c1nc(-c2cccc3cccnc23)cs1)C(F)(F)F (centres undefined) | 1 | . | 5 | . | 12
CCOC(=O)N1CCC(NC(=O)c2cc(C(=O)Nc3ccc(S(=O)(=O)N4CCCCC4)cc3)ccc2CO)CC1 | 19* | 0 | -1 | 1 | 12
Cc1ccc(CC(=O)Nc2ccccc2-c2ccccc2)cc1C | -1 | -4 | 25* | -1 | -14
CCCCCOc1ccc(NC(=O)C(=O)NCC2CCCN2CC)cc1 (centres undefined) | 0 | 1 | 25* | 1 | -18
CCc1ccc(-c2nc(CSCC(=O)N3CCN(c4ccccn4)CC3)c(C)o2)cc1 | 6 | 5 | 29* | 2 | -7
NC(c1ccccc1)c1csc(Nc2ccc(C(=O)NCCCO)cn2)n1 (centres undefined) | 0 | . | -9 | . | 16
O=C(CNC(=O)c1cccc(Cl)c1)Nc1ccc(F)c(F)c1F | 1 | . | 1 | . | 1
CCC1(c2ccc(F)cc2)NC(=O)N(CC(=O)Nc2ccccc2Cl)C1=O (centres undefined) | 15* | . | -8 | . | -7
CCOc1ccc(-c2cc(C(=O)N/N=C/c3cccnc3)c3ccccc3n2)cc1 | 24* | . | 13 | . | -1
CCOc1cc(/C=N/n2cnnc2)ccc1OC(=O)c1cccc([N+](=O)[O-])c1 | 1 | -1 | 31* | -1 | -9
CC(=O)N1c2ccc(S(=O)(=O)N3CCC(C(=O)N4CCC(C)CC4)CC3)cc2CC1C (centres undefined) | 2 | . | -17 | . | 8
Fc1ccc2[nH]c3c(N4CCN(c5ccccc5)CC4)ncnc3c2c1 | 11 | 9 | 27* | 7 | -5
Cc1ccc(CN2CCC[C@]3(N[C@H](c4ccccc4)[C@@H]4C(=O)N(Cc5ccccc5)C(=O)[C@@H]43)C2=O)cc1 | 1 | . | 29* | . | -15
COc1cc(/C=C(\C#N)c2nc3ccccc3n2C)cc(OC)c1O | 4 | 37* | -12 | 17* | 15
Cc1nc2c(OCc3ccc(C#N)cc3)cccn2c1N(C)C(=O)CCC1CCCC1 | 7 | . | -7 | . | 13
OC(c1cccc(Cl)c1)c1nc(-c2ccc(Cl)cc2)cs1 (centres undefined) | -1 | . | 2 | . | 7
O=C(Nc1cccnc1)C1Cc2c(-c3ccc4c(c3)OCO4)ccnc2O1 (centres undefined) | 3 | . | -5 | . | 7
SMILES | CHO-K1 Ca ag | TRPN1 ag | CHO-K1 Ca antag | TRPML3 ag | M1 PAM parental
Nc1nonc1-n1nnc(C(=O)N/N=C/c2cccs2)c1-c1ccc2c(c1)OCO2 | 42* | . | -31 | . | 20
Cc1n[nH]c(=S)n1/N=C/c1ccc(OCc2ccc(Cl)cc2Cl)cc1 | 0 | -1 | -17 | 1 | 6
COc1ccc(NC(=O)C2Cc3c(-c4cccc(F)c4)ccnc3O2)cn1 (centres undefined) | 3 | . | -6 | . | 11
COc1ccc(C(=O)NCC(c2cccs2)N2CCOCC2)cc1OC (centres undefined) | 0 | . | -13 | . | 13
CCN(CC)c1ccc2cc(-c3nnc(-c4ccncc4)o3)c(=O)oc2c1 | 19* | 47* | 5 | 27* | 16
N/C(=N/OC(=O)c1ccc(Cl)cc1)c1ncc([N+](=O)[O-])s1 | 0 | 0 | 29* | 0 | -25
CNC(=O)C1Cc2c(-c3ccc4c(c3)OCO4)ccnc2O1 (centres undefined) | 1 | . | -5 | . | 10
COc1cc(OC)cc(C(=O)NC(=S)NNC(=O)[C@H]2C[C@@H]2c2ccccc2)c1 | 14 | 34* | -5 | 19* | 18
CCOc1ccc(-c2cc(C(=O)Nc3ccc4c(c3)OCCO4)c3ccccc3n2)cc1 | 3 | -2 | 30* | 0 | 5
C=CCn1c(SCC(C)=O)nnc1-c1ccc2ncccc2c1 | 2 | 1 | 3 | 0 | 10
COc1ccc(C(=O)NC2CCCc3c2cnn3-c2ccc(C)c(C)c2)c(OC)c1OC (centres undefined) | 2 | . | 1 | . | 9
COc1ccc(C(O)c2nc(-c3cc(F)cc(Cl)c3)cs2)cc1 (centres undefined) | 2 | . | -6 | . | 17
O=c1cc2c(nn1Cc1cccc(Cl)c1)-c1ccccc1CC2 | 3 | -1 | 47* | 0 | 1
CCc1nc2c(OCc3ccc(Cl)cc3Cl)cccn2c1N(C)C(=O)c1ccccc1F | 1 | . | 6 | . | 2
COC(=O)C1=C(C)N(Cc2ccccc2)C(=NCCN2CCOCC2)N[C@H]1CCc1ccccc1 | 1 | . | -15 | . | 14
Cc1ccc(C(O)c2ncc(-c3cccc(C(F)(F)F)c3)[nH]2)cc1F (centres undefined) | 3 | . | 4 | . | 13
CCOc1ccc(NC(=O)c2ccc(F)c(S(=O)(=O)N3CCCC3)c2)cc1 | 7 | . | 24* | . | -11
CCOCCNC(=O)c1ccccc1C(=O)NCCOCC | 0 | 1 | 30* | 0 | -3
CCOC(=O)C1C(c2ccc3c(c2)OCO3)NC(=O)NC1(O)C(F)(F)F (centres undefined) | 0 | 28* | -9 | 1 | 19
CCOC(=O)c1sc(NC(=O)C2CCC2)cc1C | -1 | 0 | 26* | 0 | -9
COc1cc(/C=C2/SC(=S)N(Cc3ccccc3)C2=O)cc(Cl)c1O | 6 | . | 3 | . | -19
O=C1N/C(=N\S(=O)(=O)Cc2ccccc2)S/C1=C/c1cc([N+](=O)[O-])ccc1O | 37* | 64* | 41* | 31* | -12
O=C(CSc1nnc(-c2cccc(Br)c2)o1)NCC1CCCO1 (centres undefined) | 0 | . | 26* | . | -12
N#Cc1ccsc1NC(=O)c1ccc(Cl)c([N+](=O)[O-])c1 | 19* | 30* | 13 | 19* | -10
Cn1c(Cc2ccccc2)nnc1SCC(=O)c1ccc(Br)s1 | 0 | 0 | -1 | 38* | 8
CCOC(=O)C1=C(C)N=c2sc(=Cc3cc(Cl)c(OCC(=O)O)c(Cl)c3)c(=O)n2C1c1cccc(OC)c1 (centres undefined) | 0 | . | 7 | . | 1
